Experimental data taken from the RNAGym collection of RNA variant scans (doi:10.1002/anie.201605470).

B1: Osa-1-4 twister ribozyme (parent)
chain: CCGCCUAACACUGCCAAUGCCGGUCCCAAGCCCGGAUAAAAGUGGAGGGGGCGG

Variants of: B1
Test: self-cleavage, relative activity (ratio to wild type); higher = more cleavage; co-transcriptional
Outline: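 The 48 positions downstream of the cleavage site in a 54-nucleotide Oryza sativa twister ribozyme template were synthesised at 97 % wild-type base and 1 % of each other base. The template was transcribed in vitro at 37 °C for 2 h, with self-cleavage allowed during transcription. Reads with or without upstream sequence after deep sequencing marked cleavage status, and relative activity is fraction cleaved normalised to wild type.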

Which self-cleavage does the source give for CCGCCUAAUACUGACAAUGCCGGUCCCAAGCCCGGAUAAAAGUGGAGGGGGCGG [C14A C9U] here?
Its self-cleavage is 0.06.

With CCGCCUAACACUGAAAAUGCCGGUCCCAAGCCCGGAUAAAAGUGGAGGGGGCGG [C14A C15A] as the variant, how does the self-cleavage read?
Its self-cleavage is 0.07.

Which self-cleavage does the source give for CCGCCUAACACUGAGAAUGCCGGUCCCAAGCCCGGAUAAAAGUGGAGGGGGCGG [C14A C15G] here?
Its self-cleavage is 0.05.

Which self-cleavage does the source give for CCGCCUAACACUGAUAAUGCCGGUCCCAAGCCCGGAUAAAAGUGGAGGGGGCGG [C14A C15U] here?
The self-cleavage was 0.05.

With CCGCCUAACACUGACAAUGACGGUCCCAAGCCCGGAUAAAAGUGGAGGGGGCGG [C14A C20A] as the variant, how does the self-cleavage read?
The self-cleavage was 0.12.

With CCGCCUAACACUGACAAUGGCGGUCCCAAGCCCGGAUAAAAGUGGAGGGGGCGG [C14A C20G] as the variant, how does the self-cleavage read?
The self-cleavage was 0.03.

With CCGCCUAACACUGACAAUGUCGGUCCCAAGCCCGGAUAAAAGUGGAGGGGGCGG [C14A C20U] as the variant, how does the self-cleavage read?
Its self-cleavage is 0.16.

Which self-cleavage does the source give for CCGCCUAACACUGACAAUGCAGGUCCCAAGCCCGGAUAAAAGUGGAGGGGGCGG [C14A C21A] here?
The self-cleavage was 0.08.

With CCGCCUAACACUGACAAUGCGGGUCCCAAGCCCGGAUAAAAGUGGAGGGGGCGG [C14A C21G] as the variant, how does the self-cleavage read?
Its self-cleavage is 0.03.

Which self-cleavage does the source give for CCGCCUAACACUGACAAUGCUGGUCCCAAGCCCGGAUAAAAGUGGAGGGGGCGG [C14A C21U] here?
The self-cleavage was 0.09.

For CCGCCUAACACUGACAAUGCCGGUACCAAGCCCGGAUAAAAGUGGAGGGGGCGG [C14A C25A], which self-cleavage is on record?
The self-cleavage was 0.05.

For CCGCCUAACACUGACAAUGCCGGUGCCAAGCCCGGAUAAAAGUGGAGGGGGCGG [C14A C25G], which self-cleavage is on record?
Its self-cleavage is 0.02.

Which self-cleavage does the source give for CCGCCUAACACUGACAAUGCCGGUUCCAAGCCCGGAUAAAAGUGGAGGGGGCGG [C14A C25U] here?
Its self-cleavage is 0.07.

For CCGCCUAACACUGACAAUGCCGGUCACAAGCCCGGAUAAAAGUGGAGGGGGCGG [C14A C26A], which self-cleavage is on record?
Its self-cleavage is 0.05.

With CCGCCUAACACUGACAAUGCCGGUCGCAAGCCCGGAUAAAAGUGGAGGGGGCGG [C14A C26G] as the variant, how does the self-cleavage read?
The self-cleavage was 0.02.

Which self-cleavage does the source give for CCGCCUAACACUGACAAUGCCGGUCUCAAGCCCGGAUAAAAGUGGAGGGGGCGG [C14A C26U] here?
The self-cleavage was 0.05.

With CCGCCUAACACUGACAAUGCCGGUCCAAAGCCCGGAUAAAAGUGGAGGGGGCGG [C14A C27A] as the variant, how does the self-cleavage read?
Its self-cleavage is 0.07.

With CCGCCUAACACUGACAAUGCCGGUCCGAAGCCCGGAUAAAAGUGGAGGGGGCGG [C14A C27G] as the variant, how does the self-cleavage read?
The self-cleavage was 0.03.

For CCGCCUAACACUGACAAUGCCGGUCCUAAGCCCGGAUAAAAGUGGAGGGGGCGG [C14A C27U], which self-cleavage is on record?
The self-cleavage was 0.04.

With CCGCCUAACACUGACAAUGCCGGUCCCAAGACCGGAUAAAAGUGGAGGGGGCGG [C14A C31A] as the variant, how does the self-cleavage read?
The self-cleavage was 0.03.

For CCGCCUAACACUGACAAUGCCGGUCCCAAGGCCGGAUAAAAGUGGAGGGGGCGG [C14A C31G], which self-cleavage is on record?
The self-cleavage was 0.02.

With CCGCCUAACACUGACAAUGCCGGUCCCAAGUCCGGAUAAAAGUGGAGGGGGCGG [C14A C31U] as the variant, how does the self-cleavage read?
Its self-cleavage is 0.04.

Which self-cleavage does the source give for CCGCCUAACACUGACAAUGCCGGUCCCAAGCACGGAUAAAAGUGGAGGGGGCGG [C14A C32A] here?
The self-cleavage was 0.05.

With CCGCCUAACACUGACAAUGCCGGUCCCAAGCGCGGAUAAAAGUGGAGGGGGCGG [C14A C32G] as the variant, how does the self-cleavage read?
Its self-cleavage is 0.03.

Which self-cleavage does the source give for CCGCCUAACACUGACAAUGCCGGUCCCAAGCUCGGAUAAAAGUGGAGGGGGCGG [C14A C32U] here?
The self-cleavage was 0.03.

For CCGCCUAACACUGACAAUGCCGGUCCCAAGCCAGGAUAAAAGUGGAGGGGGCGG [C14A C33A], which self-cleavage is on record?
Its self-cleavage is 0.03.

With CCGCCUAACACUGACAAUGCCGGUCCCAAGCCGGGAUAAAAGUGGAGGGGGCGG [C14A C33G] as the variant, how does the self-cleavage read?
The self-cleavage was 0.01.

For CCGCCUAACACUGACAAUGCCGGUCCCAAGCCUGGAUAAAAGUGGAGGGGGCGG [C14A C33U], which self-cleavage is on record?
The self-cleavage was 0.06.

Which self-cleavage does the source give for CCGCCUAACACUGACAAUGCCGGUCCCAAGCCCGGAUAAAAGUGGAGGGGGAGG [C14A C52A] here?
The self-cleavage was 0.1.

With CCGCCUAACACUGACAAUGCCGGUCCCAAGCCCGGAUAAAAGUGGAGGGGGGGG [C14A C52G] as the variant, how does the self-cleavage read?
The self-cleavage was 0.13.

With CCGCCUAACACUGACAAUGCCGGUCCCAAGCCCGGAUAAAAGUGGAGGGGGUGG [C14A C52U] as the variant, how does the self-cleavage read?
Its self-cleavage is 0.13.

With CCGCCUAACACUAACAAUGCCGGUCCCAAGCCCGGAUAAAAGUGGAGGGGGCGG [C14A G13A] as the variant, how does the self-cleavage read?
Its self-cleavage is 0.03.

With CCGCCUAACACUCACAAUGCCGGUCCCAAGCCCGGAUAAAAGUGGAGGGGGCGG [C14A G13C] as the variant, how does the self-cleavage read?
The self-cleavage was 0.02.

With CCGCCUAACACUUACAAUGCCGGUCCCAAGCCCGGAUAAAAGUGGAGGGGGCGG [C14A G13U] as the variant, how does the self-cleavage read?
Its self-cleavage is 0.02.

With CCGCCUAACACUGACAAUACCGGUCCCAAGCCCGGAUAAAAGUGGAGGGGGCGG [C14A G19A] as the variant, how does the self-cleavage read?
Its self-cleavage is 0.1.

For CCGCCUAACACUGACAAUCCCGGUCCCAAGCCCGGAUAAAAGUGGAGGGGGCGG [C14A G19C], which self-cleavage is on record?
Its self-cleavage is 0.04.

For CCGCCUAACACUGACAAUUCCGGUCCCAAGCCCGGAUAAAAGUGGAGGGGGCGG [C14A G19U], which self-cleavage is on record?
The self-cleavage was 0.07.

With CCGCCUAACACUGACAAUGCCAGUCCCAAGCCCGGAUAAAAGUGGAGGGGGCGG [C14A G22A] as the variant, how does the self-cleavage read?
Its self-cleavage is 0.08.

With CCGCCUAACACUGACAAUGCCCGUCCCAAGCCCGGAUAAAAGUGGAGGGGGCGG [C14A G22C] as the variant, how does the self-cleavage read?
Its self-cleavage is 0.02.

For CCGCCUAACACUGACAAUGCCUGUCCCAAGCCCGGAUAAAAGUGGAGGGGGCGG [C14A G22U], which self-cleavage is on record?
Its self-cleavage is 0.05.

Which self-cleavage does the source give for CCGCCUAACACUGACAAUGCCGAUCCCAAGCCCGGAUAAAAGUGGAGGGGGCGG [C14A G23A] here?
The self-cleavage was 0.05.

With CCGCCUAACACUGACAAUGCCGCUCCCAAGCCCGGAUAAAAGUGGAGGGGGCGG [C14A G23C] as the variant, how does the self-cleavage read?
The self-cleavage was 0.02.

Which self-cleavage does the source give for CCGCCUAACACUGACAAUGCCGUUCCCAAGCCCGGAUAAAAGUGGAGGGGGCGG [C14A G23U] here?
Its self-cleavage is 0.02.

Which self-cleavage does the source give for CCGCCUAACACUGACAAUGCCGGUCCCAAACCCGGAUAAAAGUGGAGGGGGCGG [C14A G30A] here?
The self-cleavage was 0.02.

With CCGCCUAACACUGACAAUGCCGGUCCCAACCCCGGAUAAAAGUGGAGGGGGCGG [C14A G30C] as the variant, how does the self-cleavage read?
Its self-cleavage is 0.03.

With CCGCCUAACACUGACAAUGCCGGUCCCAAUCCCGGAUAAAAGUGGAGGGGGCGG [C14A G30U] as the variant, how does the self-cleavage read?
The self-cleavage was 0.62.

For CCGCCUAACACUGACAAUGCCGGUCCCAAGCCCAGAUAAAAGUGGAGGGGGCGG [C14A G34A], which self-cleavage is on record?
Its self-cleavage is 0.07.

With CCGCCUAACACUGACAAUGCCGGUCCCAAGCCCCGAUAAAAGUGGAGGGGGCGG [C14A G34C] as the variant, how does the self-cleavage read?
Its self-cleavage is 0.05.

With CCGCCUAACACUGACAAUGCCGGUCCCAAGCCCUGAUAAAAGUGGAGGGGGCGG [C14A G34U] as the variant, how does the self-cleavage read?
The self-cleavage was 0.05.
